High-throughput results as filed in PubChem BioAssay.
Kir21 block: inhibitors of mouse Kir2.1 inward-rectifier potassium channel; Inward rectifier potassium channel 2 (Mus musculus), P35561; HEK293-Kir2.1, FluxOR thallium flux fluorescence; hits give low values; B-score at 10 µM; actives 0.85% (n = 310,000); AID 1672, 2009;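 active = fluorescence ratio B-score at or below minus 3 SD of library scores, with starting-brightness B-score within 2 SD, cut at about -4.2 in these data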;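 note: channel flux triggered by added potassium and thallium sulfate stimulus; B-score of peak minus minimum fluorescence over baseline after thallium stimulus; more negative B-score means stronger Kir2.1 block with less thallium influx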
hERG protect: hERG rescue from dofetilide block, primary screen, cell-based, CHO-hERG, FluxOR thallium flux, dofetilide IC70; activation (rescue from dofetilide block), less the hit threshold, % at 10 µM; dofetilide IC70 present; AID 1511, 2009; actives 0.51% (n = 310,000);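 active = activation above the mean of controls blocked by dofetilide plus 5 SD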;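 note: thallium influx through hERG after potassium depolarization seen as dye fluorescence rise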
KCNK3 inh: human KCNK3 channel inhibitors, primary screen, CHO cells, FluxOR thallium flux, B-score. Potassium channel subfamily K member 3 (Homo sapiens), O14649. FluxOR fluorescence; hits give low values. B-score at 10 µM. actives 0.84% (n = 340,000). AID 602410, 2012;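 active = B-score under library mean minus 4 SD, starting fluorescence ratio at most library mean plus 5 SD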;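 note: more negative B-score means stronger inhibition of thallium flux through KCNK3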
Target sequence (O14649 whole entry, looked up): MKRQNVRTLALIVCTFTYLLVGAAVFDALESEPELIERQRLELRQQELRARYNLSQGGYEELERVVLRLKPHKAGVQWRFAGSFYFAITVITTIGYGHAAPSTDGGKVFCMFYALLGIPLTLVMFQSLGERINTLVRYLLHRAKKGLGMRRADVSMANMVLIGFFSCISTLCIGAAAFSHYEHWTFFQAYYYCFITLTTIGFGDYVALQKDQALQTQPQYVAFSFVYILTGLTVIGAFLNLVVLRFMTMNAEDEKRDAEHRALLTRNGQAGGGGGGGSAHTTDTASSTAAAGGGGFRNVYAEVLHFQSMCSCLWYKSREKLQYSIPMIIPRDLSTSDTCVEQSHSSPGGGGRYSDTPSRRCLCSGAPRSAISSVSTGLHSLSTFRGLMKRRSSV
KCNQ1 block: inhibitors of human KCNQ1 channel, primary screen, cell-based, thallium flux, high-throughput; B-score at 10 µM; actives 1.3% (n = 310,000); Potassium voltage-gated channel subfamily KQT member 1 (Homo sapiens), P51787; AID 2642, 2010; CHO-K1 KCNQ1, FluxOR thallium flux fluorescence; hits give high values;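 active = compounds whose thallium flux B-score, printed positive for inhibition, exceeds three library SD while starting fluorescence stays within three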;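 note: channel opened by potassium depolarization with thallium stimulus after 20 min compound exposure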
KCNK9 block: KCNK9 potassium channel inhibitors, primary screen, HEK293 cells, thallium flux; actives 1.2% (n = 310,000); B-score at 10 µM; FluxOR thallium flux fluorescence; hits give low values; Potassium channel subfamily K member 9 (Homo sapiens), Q9NPC2;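 active = ratio B-score over 3 SD below the library mean, with starting fluorescence within 5 SD of its mean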;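 note: negative B-score means less thallium flux so channel inhibition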
Target sequence (Q9NPC2 whole entry, looked up): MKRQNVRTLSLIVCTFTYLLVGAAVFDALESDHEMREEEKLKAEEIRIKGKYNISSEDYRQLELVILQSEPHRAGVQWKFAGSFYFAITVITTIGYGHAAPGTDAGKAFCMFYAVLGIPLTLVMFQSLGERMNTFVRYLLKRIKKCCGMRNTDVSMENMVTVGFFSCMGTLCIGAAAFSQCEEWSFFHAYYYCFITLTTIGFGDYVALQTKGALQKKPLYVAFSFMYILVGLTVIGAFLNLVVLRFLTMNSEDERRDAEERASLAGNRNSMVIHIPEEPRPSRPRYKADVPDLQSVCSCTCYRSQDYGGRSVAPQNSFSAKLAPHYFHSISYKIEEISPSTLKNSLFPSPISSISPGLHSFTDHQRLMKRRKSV
KCNQ1 pot: potentiators or activators of KCNQ1 channel, primary screen, cell-based, thallium flux, high-throughput. Potassium voltage-gated channel subfamily KQT member 1 (Homo sapiens), P51787. CHO-K1 KCNQ1, thallium flux FluxOR fluorescence; hits give high values. B-score at 10 µM. actives 0.35% (n = 310,000). AID 2648, 2010;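 active = fluorescence ratio B-score, a plate-corrected score, at least three library SD, with initial intensity B-score within 5 SD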
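Assay system: CHO-K1 cells stably expressing KCNQ1; Medium: assay buffer with matched DMSO; Also added: K+/Tl+ depolarizing stimulus; Dosing: single dose; Timing: dye 90 min, compound 20 min, room temperature; Measured by: kinetic FluxOR thallium fluorescence, 10-s 1-Hz baseline, 110-s post-stimulus read; Read-out: peak-minus-minimum fluorescence over initial fluorescence, negative-control normalized, B-scored.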
KCNK9 inh conf: KCNK9 potassium channel inhibitors, confirmation, HEK293 cells, thallium flux, duplicate; shares compounds with KCNK9 block; AID 492992, 2010; inhibition, % at 10 µM; actives 43% (n = 4,900); FluxOR thallium flux fluorescence;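 active = thallium signal inhibited by more than 5 SD of the compound-free buffer control wells, on both duplicate plates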;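 note: 0% = assay buffer control wells without compound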
Kir2-1 spec: mouse Kir2.1 channel inhibition, confirmation, selectivity assay for KCNK9 modulator project, cell-based, HEK293, thallium flux | shares compounds with KCNK9 block | Kir2.1 cells, FluxOR thallium flux fluorescence | inhibition, % at 10 µM | actives 4% (n = 4,900) | AID 492993, 2010;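 active = thallium signal drop more than 5 SD beyond the mean of the no-compound control wells, seen in both duplicate plates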;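 note: signal is fluorescence rise after thallium addition divided by baseline fluorescence; plate controls were assay buffer only for no effect and full block by chlorpromazine control for full effect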
HEK293 Tl ctr: thallium flux in non-induced HEK293 cells, confirmation, counter-screen for KCNK9 inhibitor project, cell-based, second counter screen, non-induced KCNK9-HEK293 | shares compounds with KCNK9 block | FluxOR thallium flux | inhibition, % at 10 µM | actives 40% (n = 4,900);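 active = thallium signal drop beyond 5 SD of the untreated control mean, on both duplicate plates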;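 note: plate controls were buffer only IC0 wells for no effect and SID17386958 at its maximal inhibitory level for full effect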
KCNK3 inh conf: retest of human KCNK3 channel inhibitors, confirmation, CHO cells, FluxOR thallium flux, triplicate; AID 651638, 2012; ratio percent of control, % at 10 µM; actives 99% (n = 2,400); shares compounds with KCNK3 inh; FluxOR fluorescence; 0% buffer, 100% carvedilol maximal block;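 active = ratio percent of control, averaged over triplicates, above buffer control mean plus 5 SD, cut at about 64% in these data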;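 note: ratio is the fluorescence rise from min to max over baseline after thallium stimulus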
KCNK3 uninduced: thallium flux inhibition in non-induced cells, primary screen, counter-screen for KCNK3 inhibitor project, cell-based, non-induced KCNK3 line, FluxOR thallium, triplicate. shares compounds with KCNK3 inh. non-induced KCNK3 parental cells; hits give low values. thallium flux ratio (lower = more inhibition) at 10 µM. actives 40% (n = 2,400);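 active = thallium flux ratio, averaged over three wells, more than 5 SD below the buffer control mean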;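 note: host cells are CHO cells without KCNK3 induction; ratio is peak minus trough fluorescence over baseline then normalized to buffer controls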
Starred values were filed as active, the others as inactive; i = inactive; nt = no result given. Rows were chosen to be rich in hits. Some 3.7% of all compounds tested hit in one or more screens of this group.

SMILES	Kir21 block	hERG protect	KCNK3 inh	KCNQ1 block	KCNK9 block	KCNQ1 pot	KCNK9 inh conf	Kir2-1 spec	HEK293 Tl ctr	others
CCOC(=O)C1=C(C)NC(=NC)SC1c1ccccc1 (stereo not given)	-1.84	-3.0	i	i	i	i	nt	nt	nt
CCCCCC(=O)N1CCCC(c2nc(-c3ccc(OC)cc3)no2)C1 (stereo not given)	-1.14	-12.5	i	i	i	i	i	i	i
N#CC1=C(N)n2c(s/c(=C\c3cccs3)c2=O)=C(C#N)C1c1cccs1 (stereo not given)	1.21	-8.7	-9.44*	i	-11.1*	i	26.5%*	i	39.0%*	KCNK3 inh conf=96.0*;KCNK3 uninduced=0.154*
C[C@H](NC(=O)c1ccccc1Cl)C(=O)OC(C(=O)Nc1cc(C(F)(F)F)ccc1Cl)c1ccccc1 (stereo not given in full)	0.44	-3.0	-11*	i	-18.4*	i	68.5%*	i	39.5%*	KCNK3 inh conf=108.0*;KCNK3 uninduced=i
CN(CCCC1CCCC1)C(=O)c1cc(COc2ccc(F)c(F)c2)on1	1.42	-8.4	-9.16*	i	-8.85*	i	i	i	38.5%*	KCNK3 inh conf=122.0*;KCNK3 uninduced=i
COCCn1c(COc2ccc(C)cc2)nc2ccccc21	0.71	-4.8	i	i	i	i	nt	nt	nt
Cc1ccc(-c2nnc(CSc3nc(C(C)C)nc4sc(C)c(C)c34)o2)cc1	2.32	-12.3	i	i	i	i	i	i	i
Clc1ccc(CSc2nnc(-c3sccc3-n3cccc3)o2)cc1	-2.54	-17.8	-9.22*	6*	-13.9*	i	49.5%*	i	i	KCNK3 inh conf=100.7*;KCNK3 uninduced=i
CN(Cc1ccccc1)Cc1ccccc1C(O)c1ccccc1 (stereo not given)	nt	nt	i	nt	nt	nt	nt	nt	nt
O=C1NC(c2ccc(-c3ccccc3[N+](=O)[O-])o2)C(C(=O)c2ccccc2)C(O)(C(F)(F)F)N1 (stereo not given)	0.48	-6.1	i	i	i	i	nt	nt	nt
O=C(CCSc1ccc(Cl)c(Cl)c1)NC12CC3CC(CC(C3)C1)C2	0.27	-7.3	i	i	i	i	i	i	i
Cc1onc(-c2ccccc2)c1-c1nnc(CN2CCN(S(=O)(=O)c3ccccc3F)CC2)o1	nt	nt	i	nt	nt	nt	nt	nt	nt
COc1ccc(C(=O)C2CCCN(C(=O)c3ccc(C(C)=O)s3)C2)c(C)c1 (stereo not given)	-0.01	-12.8	i	i	i	i	i	i	i
CCOC(=O)C1=C(C)N=c2s/c(=C\c3ccc(OCC(=O)O)cc3)c(=O)n2C1c1ccccc1 (stereo not given)	1.9	-10.9	i	i	i	i	i	i	i
CCCCCCOc1ccc(/C(C)=N/NC2=NCCN2)cc1[N+](=O)[O-]	0.81	-20.7	i	i	i	i	nt	nt	nt
O=C(CSc1nc2[nH]ncc2c(=O)n1-c1ccc(Cl)c(Cl)c1)NCc1ccccc1Cl	0.02	-18.9	-12.2*	i	-8.18*	i	48.5%*	i	33.5%*	KCNK3 inh conf=128.3*;KCNK3 uninduced=0.141*
CCOc1ccc(/C=C2\SC(=S)NC2=O)cc1OC	1.19	-11.7	i	i	i	i	nt	nt	nt
C/[N+]([O-])=C\c1cccc(OCCN2CCN(c3ncc(C(F)(F)F)cc3Cl)CC2)c1	1.17	-4.4	i	i	i	i	nt	nt	nt
CC(C(=O)N1CCCc2ccccc21)N1CCN(S(=O)(=O)c2ccccc2F)CC1 (stereo not given)	0.01	-10.8	i	i	i	i	i	i	i
COc1ccc(NC(=O)CSC2=C(C#N)C(c3ccco3)C(C(=O)Nc3nc4ccccc4s3)=C(C)N2)cc1 (stereo not given)	1.25	-7.0	i	i	i	i	nt	nt	nt
O=C(c1ccco1)N1CCN(c2cc(N3CCOCC3)c(F)cc2[N+](=O)[O-])CC1	1.19	-5.3	i	i	i	i	nt	nt	nt
CC(=O)N1N=C(c2ccco2)CC1c1cc2ccc(C)cc2nc1Cl (stereo not given)	0.06	-1.7	i	i	i	i	nt	nt	nt
CCCn1c(N)c(C(=O)CSc2nnc3ccccn23)c(=O)n(C)c1=O	nt	nt	i	nt	nt	nt	nt	nt	nt
Cc1cccc(OCC(=O)NC2CCCc3ccccc32)c1C (stereo not given)	0.94	-3.5	i	i	i	i	nt	nt	nt
COc1ccccc1CNC(=O)c1csc(Cc2ccc(Cl)cc2)n1	4.59	-10.2	-13.4*	i	i	i	i	i	26.0%*	KCNK3 inh conf=122.3*;KCNK3 uninduced=0.136*
SMILES	Kir21 block	hERG protect	KCNK3 inh	KCNQ1 block	KCNK9 block	KCNQ1 pot	KCNK9 inh conf	Kir2-1 spec	HEK293 Tl ctr	others
O=C1CCN(Cc2cccnc2)CCN1[C@H](CO)Cc1ccccc1	2.36	2.0	i	i	i	i	nt	nt	nt
O=S(=O)(CCSc1ccc(C(F)(F)F)cn1)c1ccc(Cl)cc1	-0.01	-8.2	i	i	i	i	nt	nt	nt
COc1ccc(-c2noc(CSc3nnc(Cc4ccccc4)n3-c3ccc(Cl)cc3)n2)cc1	-0.53	-14.2	i	i	i	i	i	i	i
Cc1ccc(C)c(N2CCN(C3CCCC(C)C3)CC2)c1 (stereo not given)	-0.44	-13.0	i	i	i	i	i	i	i
COc1ccc(NC(=O)c2ccc3c(c2)CCN3S(=O)(=O)c2ccccc2)cc1	-1.3	-4.3	i	i	i	i	nt	nt	nt
CC1CCC(C(C)C)C(OC(=O)COC(=O)c2cccn2C)C1 (stereo not given)	-1.03	-20.7	-8.76*	i	-12.7*	i	59.0%*	i	27.0%*	KCNK3 inh conf=107.7*;KCNK3 uninduced=i
CCC(C)(C)NC(=O)C(c1ccc(OC)cc1)N(C(=O)CCC(=O)Nc1cc(C)on1)c1cccc(F)c1 (stereo not given)	-0.64	-4.4	i	i	i	i	nt	nt	nt
C=CC[n+]1c(/C=C2\C=Cc3cc(C)ccc3N2CC)ccc2ccccc21	-6.53*	-33.4	-16.1*	16*	-13.3*	i	78.5%*	88.0%*	63.0%*	KCNK3 inh conf=146.3*;KCNK3 uninduced=0.112*
